Results taken from ChEMBL document CHEMBL3425427, “Pyrido[4,3-e][1,2,4]triazolo[4,3-a]pyrazines as Selective, Brain Penetrant Phosphodiesterase 2 (PDE2) Inhibitors” (ACS Med Chem Lett, 2015).

Assays:
[1] = Drug metabolism in rat liver microsomes at 1 uM incubated for 15 mins at 37 degC; format: ADME; settings: read-out: Drug metabolism
Method in brief: (§1)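 Compound at 1 μM incubated 15 min at 37 °C with human or rat liver microsomes; read-out is percent metabolized.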

[2] = Drug metabolism in human liver microsomes at 1 uM incubated for 15 mins at 37 degC; format: ADME; settings: read-out: Drug metabolism; method in brief: as §1
[3] = Ratio of drug level in brain to plasma of Sprague-Dawley rat at 10 mg/kg, sc after 1 hr; format: ADME, organism-based; parameters: dose 10 mg/kg, route subcutaneous; settings: read-out: BPR
Method in brief: (§2)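 Fed male Sprague-Dawley rats, n = 2 per time point, given 10 mg/kg s.c. in 20% HPβCD at pH 3.5−4. Brain and plasma levels taken 1 h after dosing; brain-to-plasma ratio computed from these.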

[4] = Unbound fraction in Sprague-Dawley rat brain homogenates at 10 mg/kg, sc after 5 hrs at 37 degC by rapid equilibrium dialysis; format: ADME, organism-based; parameters: dose 10 mg/kg, route subcutaneous; settings: brain homogenate
Method in brief: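 Unbound fraction measured in rat brain homogenate by rapid equilibrium dialysis, 5 h incubation at 37 °C.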

[5] = biological target: T1, cAMP and cAMP-inhibited cGMP 3',5'-cyclic phosphodiesterase 10A (Rattus norvegicus, UniProt Q9QYJ6); test: Inhibition of 6-His-tagged rat recombinant PDE10A expressed in Sf9 cells using [3H]cAMP incubated for 60 mins by scintillation proximity assay
T1 sequence (Q9QYJ6 whole entry): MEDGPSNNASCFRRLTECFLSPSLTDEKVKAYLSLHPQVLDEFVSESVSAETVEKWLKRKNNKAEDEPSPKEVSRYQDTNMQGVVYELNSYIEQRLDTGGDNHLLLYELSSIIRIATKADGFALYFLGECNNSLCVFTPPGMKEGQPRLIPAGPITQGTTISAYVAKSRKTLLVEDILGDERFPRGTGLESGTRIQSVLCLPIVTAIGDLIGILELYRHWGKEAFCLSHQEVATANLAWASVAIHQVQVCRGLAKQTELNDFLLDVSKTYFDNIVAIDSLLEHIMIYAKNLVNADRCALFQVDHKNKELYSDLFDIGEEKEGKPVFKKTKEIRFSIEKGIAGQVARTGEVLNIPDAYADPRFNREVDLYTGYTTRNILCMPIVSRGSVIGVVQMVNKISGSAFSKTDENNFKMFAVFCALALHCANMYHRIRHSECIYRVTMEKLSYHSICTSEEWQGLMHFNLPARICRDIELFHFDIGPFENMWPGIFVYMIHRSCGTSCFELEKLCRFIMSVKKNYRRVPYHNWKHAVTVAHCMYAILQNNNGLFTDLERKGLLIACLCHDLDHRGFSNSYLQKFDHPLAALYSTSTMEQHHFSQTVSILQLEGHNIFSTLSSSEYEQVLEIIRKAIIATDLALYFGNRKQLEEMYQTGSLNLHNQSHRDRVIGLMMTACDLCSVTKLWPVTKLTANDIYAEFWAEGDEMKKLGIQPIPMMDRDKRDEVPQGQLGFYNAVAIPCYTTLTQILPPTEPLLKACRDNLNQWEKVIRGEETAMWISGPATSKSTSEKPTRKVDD

[6] = Drug level in Sprague-Dawley rat brain homogenates at 10 mg/kg, sc after 1 hr; format: ADME, organism-based; parameters: dose 10 mg/kg, route subcutaneous; settings: read-out: Drug uptake; method in brief: as §2
Rattus norvegicus = test: In vivo PDE2 occupancy in Wistar rat assessed as inhibition of specific binding of [3H]-4-((1-(5-butoxypyridin-3-yl)-4-methyl-[1,2,4]triazolo[4,3-a]quinoxalin-8-yl)methyl)morpholine radiotracer at 10 mg/kg, sc and pre-treated with 2.5 mg/kg, sc PDE10 inhibitor MP10; format: functional

| Compound | metabolised at 0.25 h, 1 µM [1] | metabolised at 0.25 h, 1 µM [2] | Kp at 1 h [3] | fraction unbound at 5 h [4] | IC50 [5] | concentration at 1 h [6] | Occ (Rattus norvegicus) |
| --- | --- | --- | --- | --- | --- | --- | --- |
| COCCOc1ccc(Cl)c(-c2nnc3c(C)nc4ccncc4n23)c1 | 18% | 5% | 0.44 | 0.17 | 9.12 µM | 801 ng/g | – |
| Cc1nc2ccncc2n2c(-c3cc(N4CCOCC4)ccc3Cl)nnc12 | 53% | 14% | – | – | > 10 µM | – | – |
| Cc1nc2ccncc2n2c(-c3cc(OC(F)(F)F)ccc3Cl)nnc12 | 11% | 3% | – | – | 8.91 µM | – | – |
| Cc1nc2ccncc2n2c(-c3cc(COC(C)C)ccc3Cl)nnc12 | 98% | 57% | – | – | 6.03 µM | – | – |
| CCCCOc1cncc(-c2nnc3c(C)nc4ccncc4n23)c1 | 46% | 6% | 0.61 | > 0.3 | – | 789 ng/g | 23% |
